Measurements: ChEMBL document CHEMBL1212764, “Antimicrobial resistance in Haemophilus influenzae respiratory tract isolates in Korea: results of a nationwide acute respiratory infections surveillance” (2010)
In brackets after ≈: the same amount, converted by molar mass.

Experiments:
Format in all cases: functional
Haemophilus influenzae [1] = assay: Antimicrobial activity against Haemophilus influenzae isolate by broth microdilution method
Procedure, shortened: (§1)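 Broth microdilution MIC in freshly prepared Haemophilus test medium per 2008 CLSI guidelines; H. influenzae ATCC 49247 and ATCC 49766 as control strains. Isolates from outpatient nasal aspirates (no prior antibiotics), cultured on blood agar with S. aureus streak and chocolate agar. PBP3 substitutions deduced from ftsI sequencing against the Rd strain; β-lactamase genes (TEM-1, ROB-1) detected by PCR.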

Haemophilus influenzae [2] = assay: Antimicrobial activity against beta-lactamase-negative, ampicillin-sensitive Haemophilus influenzae by broth microdilution method; procedure, shortened: as §1
Haemophilus influenzae [3] = assay: Antimicrobial activity against Beta-lactamase-positive, ampicillin-resistant Haemophilus influenzae by broth microdilution method; procedure, shortened: as §1
Haemophilus influenzae [4] = assay: Antimicrobial activity against Beta-lactamase-negative, ampicillin-resistant Haemophilus influenzae by broth microdilution method; procedure, shortened: as §1
Haemophilus influenzae [5] = assay: Antimicrobial activity against Beta-lactamase-positive, ampicillin-cluvulanate-resistant Haemophilus influenzae by broth microdilution method; procedure, shortened: as §1
Haemophilus influenzae [6] = assay: Antimicrobial activity against Beta-lactamase-negative, ampicillin-resistant Haemophilus influenzae with Asp350Asn, Ser357Asp, Met377Ile, Ser385Thr, Arg517His substitutions in penicillin-binding protein 3 by broth microdilution method; procedure, shortened: as §1
Haemophilus influenzae [7] = assay: Antimicrobial activity against Beta-lactamase-negative, ampicillin-resistant Haemophilus influenzae with Gly490Glu, Asn526Lys substitutions in penicillin-binding protein 3 by broth microdilution method; procedure, shortened: as §1
Haemophilus influenzae [8] = assay: Antimicrobial activity against Beta-lactamase-negative, ampicillin-resistant Haemophilus influenzae with Asp350Asn, Met377Ile, Asn526Lys substitutions in penicillin-binding protein 3 by broth microdilution method; procedure, shortened: as §1
Haemophilus influenzae [9] = assay: Antimicrobial activity against Beta-lactamase-negative, ampicillin-resistant Haemophilus influenzae with Asp350Asn, Met377Ile, Gly490Glu, Asn526Lys substitutions in penicillin-binding protein 3 by broth microdilution method; procedure, shortened: as §1
Haemophilus influenzae [10] = assay: Antimicrobial activity against Beta-lactamase-negative, ampicillin-resistant Haemophilus influenzae with Ala502Val, Asn526Lys substitutions in penicillin-binding protein 3 by broth microdilution method; procedure, shortened: as §1
Haemophilus influenzae [11] = assay: Antimicrobial activity against Beta-lactamase-negative, ampicillin-resistant Haemophilus influenzae with Asp350Asn, Met377Ile, Ala502Val, Asn526Lys substitutions in penicillin-binding protein 3 by broth microdilution method; procedure, shortened: as §1
Haemophilus influenzae [12] = assay: Antimicrobial activity against Beta-lactamase-negative, ampicillin-resistant Haemophilus influenzae with Asp350Asn, Met377Ile, Gly490Glu, Ala502Val, Asn526Lys substitutions in penicillin-binding protein 3 by broth microdilution method; procedure, shortened: as §1
Haemophilus influenzae [13] = assay: Antimicrobial activity against Beta-lactamase-negative, ampicillin-resistant Haemophilus influenzae with Ser311Pro, Ala502Thr, Asn526Lys substitutions in penicillin-binding protein 3 by broth microdilution method; procedure, shortened: as §1
Haemophilus influenzae [14] = assay: Antimicrobial activity against Beta-lactamase-negative, ampicillin-resistant Haemophilus influenzae with Ile449Val, Ala502Thr, Asn526Lys substitutions in penicillin-binding protein 3 by broth microdilution method; procedure, shortened: as §1
Haemophilus influenzae [15] = assay: Antimicrobial activity against Beta-lactamase-negative, ampicillin-resistant Haemophilus influenzae with Asp350Asn, Ser357Asp, Met377Ile, Ser385Thr, Ala502Thr, Asn526Lys substitutions in penicillin-binding protein 3 by broth microdilution method; procedure, shortened: as §1
Haemophilus influenzae [16] = assay: Antimicrobial activity against Beta-lactamase-negative, ampicillin-resistant Haemophilus influenzae with Asp350Asn, Ser357Asp, Ser385Thr, Leu389Phe, Ala502Thr, Asn526Lys substitutions in penicillin-binding protein 3 by broth microdilution method; procedure, shortened: as §1
Haemophilus influenzae [17] = assay: Antimicrobial activity against Beta-lactamase-negative, ampicillin-resistant Haemophilus influenzae with Ile449Val, Asn526Lys substitutions in penicillin-binding protein 3 by broth microdilution method; details: Haemophilus influenzae; read-out: MIC; procedure, shortened: as §1
Haemophilus influenzae [18] = assay: Antimicrobial activity against Beta-lactamase-negative, ampicillin-resistant Haemophilus influenzae with Asp350Asn, Ser357Asp, Met377Ile, Ser385Thr, Leu389Phe, substitutions in penicillin-binding protein 3 by broth microdilution method; procedure, shortened: as §1
Haemophilus influenzae [19] = assay: Antimicrobial activity against Beta-lactamase-negative, ampicillin-resistant Haemophilus influenzae with penicillin-binding protein 3 by broth microdilution method; procedure, shortened: as §1
Haemophilus influenzae [20] = assay: Antimicrobial activity against Beta-lactamase-positive, ampicillin-cluvulanate-resistant Haemophilus influenzae with Asp350Asn, Ser357Asp, Met377Ile, Ser385Thr, Arg517His substitutions in penicillin-binding protein 3 by broth microdilution method; procedure, shortened: as §1
Haemophilus influenzae [21] = assay: Antimicrobial activity against Beta-lactamase-positive, ampicillin-cluvulanate-resistant Haemophilus influenzae with Asp350Asn, Met377Ile, Asn526Lys substitutions in penicillin-binding protein 3 by broth microdilution method; procedure, shortened: as §1
Haemophilus influenzae [22] = assay: Antimicrobial activity against Beta-lactamase-positive, ampicillin-cluvulanate-resistant Haemophilus influenzae with Asp350Asn, Met377Ile, Ser385Thr, Asn526Lys substitutions in penicillin-binding protein 3 by broth microdilution method; procedure, shortened: as §1
Haemophilus influenzae [23] = assay: Antimicrobial activity against Beta-lactamase-positive, ampicillin-cluvulanate-resistant Haemophilus influenzae with Asp350Asn, Met377Ile, Ala502Val, Asn526Lys substitutions in penicillin-binding protein 3 by broth microdilution method; procedure, shortened: as §1
Haemophilus influenzae [24] = assay: Antimicrobial activity against Beta-lactamase-positive, ampicillin-cluvulanate-resistant Haemophilus influenzae with Ala502Val, Asn526Lys substitutions in penicillin-binding protein 3 by broth microdilution method; procedure, shortened: as §1
Haemophilus influenzae [25] = assay: Antimicrobial activity against Beta-lactamase-positive, ampicillin-cluvulanate-resistant Haemophilus influenzae with Asp350Asn, Met377Ile, Gly490Glu, Ala502Val, Asn526Lys substitutions in penicillin-binding protein 3 by broth microdilution method; procedure, shortened: as §1
Haemophilus influenzae [26] = assay: Antimicrobial activity against Beta-lactamase-positive, ampicillin-cluvulanate-resistant Haemophilus influenzae with Ala368Thr, Ala502Thr, Asn526Lys substitutions in penicillin-binding protein 3 by broth microdilution method; procedure, shortened: as §1
Haemophilus influenzae [27] = assay: Antimicrobial activity against Beta-lactamase-positive, ampicillin-cluvulanate-resistant Haemophilus influenzae with Asp350Asn, Ser357Asp, Ala437Ser, Ala502Thr, Asn526Lys substitutions in penicillin-binding protein 3 by broth microdilution method; procedure, shortened: as §1
Haemophilus influenzae [28] = assay: Antimicrobial activity against Beta-lactamase-positive, ampicillin-cluvulanate-resistant Haemophilus influenzae with Asp350Asn, Ala502Thr, Asn526Lys substitutions in penicillin-binding protein 3 by broth microdilution method; procedure, shortened: as §1
Haemophilus influenzae [29] = assay: Antimicrobial activity against Beta-lactamase-positive, ampicillin-cluvulanate-resistant Haemophilus influenzae with Ile449Val, Asn526Lys substitutions in penicillin-binding protein 3 by broth microdilution method; procedure, shortened: as §1
Haemophilus influenzae [30] = assay: Antimicrobial activity against Beta-lactamase-positive, ampicillin-cluvulanate-resistant Haemophilus influenzae with Asp350Asn, Ala437Ser substitutions in penicillin-binding protein 3 by broth microdilution method; procedure, shortened: as §1

`N[C@@H](C(=O)N[C@@H]1C(=O)N2C(C(=O)O)=C(Cl)CS[C@H]12)c1ccccc1` [CEFACLOR ANHYDROUS] showed an MIC50 (Haemophilus influenzae [1]) of 8 µg/mL (≈ 21.8 µM), an MIC90 (Haemophilus influenzae [1]) of 32 µg/mL (≈ 87 µM) and an MIC50 (Haemophilus influenzae [2]) of 8 µg/mL (≈ 21.8 µM). The MIC90 (Haemophilus influenzae [2]) was 16 µg/mL (≈ 43.5 µM), the MIC50 (Haemophilus influenzae [3]) was 8 µg/mL (≈ 21.8 µM) and the MIC90 (Haemophilus influenzae [3]) was 32 µg/mL (≈ 87 µM). The MIC50 (Haemophilus influenzae [4]) was 8 µg/mL (≈ 21.8 µM), the MIC90 (Haemophilus influenzae [4]) was 32 µg/mL (≈ 87 µM) and the MIC50 (Haemophilus influenzae [5]) was 8 µg/mL (≈ 21.8 µM). For the same molecule, the MIC90 (Haemophilus influenzae [5]) was 64 µg/mL (≈ 174 µM).

Molecule `CO/N=C(\C(=O)N[C@@H]1C(=O)N2C(C(=O)O)=C(COC(C)=O)CS[C@H]12)c1csc(N)n1` [CEFOTAXIME] has an MIC50 (Haemophilus influenzae [1]) of 0.063 µg/mL (≈ 0.138 µM), an MIC90 (Haemophilus influenzae [1]) of 0.125 µg/mL (≈ 0.274 µM) and an MIC50 (Haemophilus influenzae [2]) of 0.063 µg/mL (≈ 0.138 µM). It also gave an MIC90 (Haemophilus influenzae [2]) of 0.25 µg/mL (≈ 0.549 µM), an MIC50 (Haemophilus influenzae [3]) of 0.063 µg/mL (≈ 0.138 µM) and an MIC90 (Haemophilus influenzae [3]) of 0.125 µg/mL (≈ 0.274 µM). For the same molecule, the MIC50 (Haemophilus influenzae [4]) was 0.063 µg/mL (≈ 0.138 µM), the MIC90 (Haemophilus influenzae [4]) was 1 µg/mL (≈ 2.2 µM) and the MIC50 (Haemophilus influenzae [5]) was 0.063 µg/mL (≈ 0.138 µM). For the same molecule, the MIC90 (Haemophilus influenzae [5]) was 1 µg/mL (≈ 2.2 µM), the MIC (Haemophilus influenzae [6]) was 0.25 µg/mL (≈ 0.549 µM) and the MIC (Haemophilus influenzae [7]) was 0.063 µg/mL (≈ 0.138 µM). For the same molecule, the MIC (Haemophilus influenzae [8]) was 0.063 µg/mL (≈ 0.138 µM), the MIC (Haemophilus influenzae [9]) was 0.063 µg/mL (≈ 0.138 µM) and the MIC (Haemophilus influenzae [10]) was 0.069 µg/mL (≈ 0.151 µM). It also gave an MIC (Haemophilus influenzae [11]) of 0.069 µg/mL (≈ 0.151 µM), an MIC (Haemophilus influenzae [12]) of 0.069 µg/mL (≈ 0.151 µM) and an MIC (Haemophilus influenzae [13]) of 0.194 µg/mL (≈ 0.426 µM). The MIC (Haemophilus influenzae [14]) was 0.194 µg/mL (≈ 0.426 µM), the MIC (Haemophilus influenzae [15]) was 0.194 µg/mL (≈ 0.426 µM) and the MIC (Haemophilus influenzae [16]) was 0.194 µg/mL (≈ 0.426 µM). It also gave an MIC (Haemophilus influenzae [17]) of 0.708 µg/mL (≈ 1.55 µM), an MIC (Haemophilus influenzae [18]) of 1.7 µg/mL (≈ 3.73 µM) and an MIC (Haemophilus influenzae [19]) of 0.063 µg/mL (≈ 0.138 µM). For the same molecule, the MIC (Haemophilus influenzae [20]) was 0.188 µg/mL (≈ 0.413 µM), the MIC (Haemophilus influenzae [21]) was 0.532 µg/mL (≈ 1.17 µM) and the MIC (Haemophilus influenzae [22]) was 0.532 µg/mL (≈ 1.17 µM). The MIC (Haemophilus influenzae [23]) was 0.188 µg/mL (≈ 0.413 µM), the MIC (Haemophilus influenzae [24]) was 0.188 µg/mL (≈ 0.413 µM) and the MIC (Haemophilus influenzae [25]) was 0.188 µg/mL (≈ 0.413 µM). The MIC (Haemophilus influenzae [26]) was 0.079 µg/mL (≈ 0.173 µM), the MIC (Haemophilus influenzae [27]) was 0.079 µg/mL (≈ 0.173 µM) and the MIC (Haemophilus influenzae [28]) was 0.079 µg/mL (≈ 0.173 µM). The MIC (Haemophilus influenzae [29]) was 0.094 µg/mL (≈ 0.206 µM) and the MIC (Haemophilus influenzae [30]) was 0.125 µg/mL (≈ 0.274 µM).
